Our source for the IC50 and outcome values is PubChem BioAssay AID623898 (Johns Hopkins Ion Channel Center, 2012).

This test addresses Potassium channel subfamily K member 9 (Homo sapiens) (UniProt Q9NPC2). Kind of test: blockers of KCNK9 channel currents – cell-based, automated electrophysiology, HEK293, SAR follow-up (AID 623898). The settings on record: HEK293 KCNK9, QPatch automated patch clamp current. The procedure, abridged:
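Assay system: inducible KCNK9-expressing HEK293 cells. Medium: 140 mM potassium external buffer, pH 7.40. Compound: cumulative compound concentration series on each cell. Times: 5 min compound exposure per concentration. Signal: automated whole-cell voltage clamp, current at -30 mV. Controls: 140 mM K+ baseline zero block, 2 mM Ba2+ full block.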

Where “and” joins values, the source holds several entries; their conditions need not be identical. Identical values can stand only once. Calls of active or inactive are those of the source.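 Rule for the calls: active = over 50% block of current through the KCNK9 TASK-3 potassium channel at 10 µM compound; inactive = the rest.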

Chain of Potassium channel subfamily K member 9 (Homo sapiens) (Q9NPC2 whole entry, looked up): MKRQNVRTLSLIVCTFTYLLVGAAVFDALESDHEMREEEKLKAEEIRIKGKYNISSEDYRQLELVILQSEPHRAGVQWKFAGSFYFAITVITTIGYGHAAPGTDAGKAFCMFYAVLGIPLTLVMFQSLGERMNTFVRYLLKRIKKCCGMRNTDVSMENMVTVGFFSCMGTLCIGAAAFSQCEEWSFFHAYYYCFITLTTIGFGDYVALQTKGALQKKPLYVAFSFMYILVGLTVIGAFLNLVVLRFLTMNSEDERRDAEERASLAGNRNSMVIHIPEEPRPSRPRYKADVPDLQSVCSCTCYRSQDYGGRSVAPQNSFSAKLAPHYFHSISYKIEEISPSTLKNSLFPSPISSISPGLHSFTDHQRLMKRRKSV

Turning to `COc1ccccc1NC(=O)c1cccc(NC(=O)c2ccccc2)c1`, the IC50 (usually the concentration that inhibits the measured activity by half) is 8480 nM.
The same measure, in the same setting: the result for `CCOc1ccccc1C(=O)Nc1cccc(NC(=O)C2CCCC2)c1` reads 490 nM.
Consider `Cc1cccc(C(=O)Nc2cccc(NC(=O)c3cccc(C)c3)c2)c1`, for which the IC50 was 2240 nM.
`C[C@H]([C@@H]1CC2CC[C@H]1C2)n1c(-c2ccsc2)n[nH]c1=S`: the outcome was inactive.
In the case of `C[C@@H](C1CCCCC1)n1c(-c2ccco2)n[nH]c1=S`, the IC50 is 6660 nM.
Still for that read-out and setting: the result for `COc1cccc(C(=O)Nc2cccc(NC(=O)c3ccccc3)c2)c1` reads 420 nM.
On the same count and under the same terms, the result for `CC(C1CC2CCC1C2)n1c(-c2cccc(Cl)c2)n[nH]c1=S` (centres undefined) reads 960 nM; that for `O=C(Nc1cccc(NC(=O)C2CCCCC2)c1)c1ccccc1`, 8100 nM.
Same read-out and setting: the result for `Cc1ccccc1C(=O)Nc1cccc(NC(=O)c2ccccc2)c1` reads 270 nM; that for `CCOc1ccccc1NC(=O)c1cccc(NC(=O)C2CCCCC2)c1`, 1110 nM.
Regarding `CC(C)n1c(-c2ccco2)n[nH]c1=S`, the outcome was inactive.
For `COc1ccccc1C(=O)Nc1cccc(NC(=O)c2ccccc2OC)c1`, the IC50 was 710 nM.
Take `Cc1ccc(C(=O)Nc2cccc(NC(=O)c3ccccc3)c2)cc1`: the outcome was inactive.
As to `COc1cccc(-c2n[nH]c(=S)n2C(C)C2CC3CCC2C3)c1` (centres undefined), the IC50 is 280 nM.
With `COc1ccc(-c2n[nH]c(=S)n2C(C)C2CC3CCC2C3)cc1` (centres undefined), the IC50 was 330 nM.
The same measure, in the same setting: in the case of `COc1ccc(CCSc2nnc(-c3ccco3)n2C(C)C2CC3CCC2C3)cc1OC` (centres undefined) it was 5480 nM; in that of `CCOc1ccccc1NC(=O)c1cccc(NC(=O)c2cccc(C(F)(F)F)c2)c1`, 2100 nM; in that of `O=C(Nc1cccc(NC(=O)c2ccccn2)c1)c1ccccc1`, 6100 nM.
With `CC(C1CC2CCC1C2)n1c(-c2ccccc2)n[nH]c1=S` (centres undefined), the IC50 is 1240 nM.
On the same count and under the same terms, the result for `CCOc1ccccc1C(=O)Nc1cccc(NC(=O)c2cccc(C)c2)c1` reads 380 nM; that for `C[C@@H]([C@@H]1CC2CC[C@H]1C2)n1c(-c2ccco2)n[nH]c1=S`, 410 nM.
On the same count and under the same terms, in the case of `COc1ccccc1C(=O)Nc1cccc(NC(=O)c2ccccc2C(C)C)c1` it was 670 nM.
The same measure, in the same setting: in the case of `CC(C1CC2CCC1C2)n1c(-c2ccccc2F)n[nH]c1=S` (centres undefined) it was 250 nM.
Take `CCOc1ccccc1NC(=O)c1cccc(NC(=O)CC2CCCC2)c1`: the IC50 is 3900 nM.
The same measure, in the same setting: in the case of `CCOc1ccccc1C(=O)Nc1cccc(NC(=O)c2ccccc2OC)c1` it was 180 nM.
Take `CC(C1CC2CCC1C2)n1c(-c2ccsc2)n[nH]c1=S` (centres undefined): the IC50 is 620 nM.
On the same count and under the same terms, the result for `CCOc1ccccc1NC(=O)c1cccc(NC(=O)c2ccccc2OC(F)(F)F)c1` reads 1490 nM; that for `CC(C1CC2CCC1C2)n1c(-c2ccco2)nn(CCc2ccncc2)c1=S` (centres undefined), 490 nM; that for `Cc1cccc(C(=O)Nc2cccc(NC(=O)c3ccccc3OCC(C)C)c2)c1`, 2520 nM.
On the same count and under the same terms, the result for `COc1ccccc1C(=O)Nc1cccc(NC(=O)c2ccccc2OC(F)(F)F)c1` reads 600 nM; that for `COc1ccccc1C(=O)Nc1cccc(NC(=O)c2cccc(C)c2)c1`, 1490 nM.
Same read-out and setting: the result for `COc1ccccc1-c1n[nH]c(=S)n1C(C)C1CC2CCC1C2` (centres undefined) reads 1040 nM.
`COc1ccccc1NC(=O)c1cccc(NC(=O)C2CCCC2)c1`: the half-maximal inhibitory concentration (IC50) is 3160 nM.
Same read-out and setting: the result for `Cc1cccc(-c2n[nH]c(=S)n2C(C)C2CC3CCC2C3)c1` (centres undefined) reads 760 nM.
The same measure, in the same setting: the result for `Cc1cccc(C(=O)Nc2cccc(NC(=O)c3ccccc3OC(F)(F)F)c2)c1` reads 990 nM.
Still for that read-out and setting: in the case of `S=c1[nH]nc(-c2ccco2)n1CC1CCCCC1` it was 3780 nM.
For the compound `CC(CC1CC2CCC1C2)n1c(-c2ccco2)n[nH]c1=S` (centres undefined), the IC50 is 590 nM.
Same read-out and setting: in the case of `CC(C1CC2CCC1C2)n1c(-c2ccoc2)n[nH]c1=S` (centres undefined) it was 940 nM; in that of `Cc1ccccc1-c1n[nH]c(=S)n1C(C)C1CC2CCC1C2` (centres undefined), 960 nM.
Still for that read-out and setting: in the case of `Cc1cccc(C(=O)Nc2cccc(NC(=O)c3ccccc3C)c2)c1` it was 480 nM; in that of `CC(C1CC2CCC1C2)n1c(-c2ccco2)n[nH]c1=S` (centres undefined), 250 nM and 230 nM.
On to `CCOc1ccccc1NC(=O)c1cccc(NC(=O)c2cccc(C)c2)c1`, for which the IC50 is 2380 nM.
On the same count and under the same terms, in the case of `CCOc1ccccc1C(=O)Nc1cccc(NC(=O)c2ccccc2C(F)(F)F)c1` it was 250 nM; in that of `C[C@H](C1CCCCC1)n1c(-c2ccco2)n[nH]c1=S`, 510 nM; in that of `C[C@H](C1CCCCC1)n1c(-c2ccsc2)n[nH]c1=S`, 680 nM.
As to `CC(C1CC2CCC1C2)n1c(-c2ccccc2Cl)n[nH]c1=S` (centres undefined), the IC50 was 950 nM.
For the compound `Cc1cccc(C(=O)Nc2cccc(NC(=O)c3ccco3)c2)c1`, the concentration for half-maximal inhibition (IC50) is 950 nM.
Same read-out and setting: the result for `CCOc1ccccc1NC(=O)c1cccc(NC(=O)c2ccccc2C(F)(F)F)c1` reads 520 nM.
Consider `CCOc1ccccc1NC(=O)c1cccc(NC(=O)c2ccccc2)c1`, for which the IC50 was 2140 nM.
The same measure, in the same setting: in the case of `CC(C1CC2CCC1C2)n1c(-c2cccc(N(C)C)c2)n[nH]c1=S` (centres undefined) it was 1720 nM.
Still for that read-out and setting: the result for `O=C(Nc1cccc(NC(=O)c2ccccc2C(F)(F)F)c1)c1ccccc1` reads 850 nM; that for `C[C@@H]([C@@H]1CC2CC[C@H]1C2)n1c(-c2ccsc2)n[nH]c1=S`, 410 nM and 680 nM.
For the compound `CCOc1ccccc1NC(=O)c1cccc(NC(=O)CC2CCCCC2)c1`, the IC50 is 4730 nM.
For the compound `O=C(Nc1cccc(NC(=O)c2ccc(C(F)(F)F)cc2)c1)c1ccccc1`, the outcome was inactive.
